According to ChEMBL document CHEMBL2384910, “Lead optimization of 5-amino-6-(2,2-dimethyl-5-oxo-4-phenylpiperazin-1-yl)-4-hydroxyhexanamides to reduce a cardiac safety issue: discovery of DS-8108b, an orally active renin inhibitor” (Bioorg Med Chem, 2013):
Residue numbers refer to the chain shown, from its start.

Tests used:
[1] = target: T1, Renin (Macaca fascicularis) (UniProt Q6DLS0); assay: Ratio of compound IC50 to aliskiren IC50 for renin in cynomolgus monkey plasma
T1 sequence (whole entry): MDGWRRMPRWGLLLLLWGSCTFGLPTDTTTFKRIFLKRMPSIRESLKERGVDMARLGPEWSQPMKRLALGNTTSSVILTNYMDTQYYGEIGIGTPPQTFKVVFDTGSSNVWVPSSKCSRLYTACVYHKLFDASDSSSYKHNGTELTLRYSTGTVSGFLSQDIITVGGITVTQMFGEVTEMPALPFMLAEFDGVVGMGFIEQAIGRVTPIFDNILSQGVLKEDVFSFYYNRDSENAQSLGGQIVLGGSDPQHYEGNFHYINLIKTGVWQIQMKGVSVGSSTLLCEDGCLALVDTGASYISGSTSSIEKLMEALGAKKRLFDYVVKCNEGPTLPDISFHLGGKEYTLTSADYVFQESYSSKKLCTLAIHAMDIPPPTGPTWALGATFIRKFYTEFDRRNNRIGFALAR

Rattus norvegicus = assay: Cardiotoxicity in Sprague-Dawley rat electrophysiology model assessed as QRS complex abnormalities at 10 mg/kg, iv by ECG analysis; assay type: toxicity, organism-based; design: dose 10 mg/kg, route intravenous; settings: in vivo
Procedure, shortened: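 Male Sprague-Dawley rats anesthetized with inactin 100 mg/kg ip; surface lead II ECG recorded continuously. Compounds given as iv bolus via right jugular vein catheter after stabilization; QRS complex abnormality scored as no, moderate or severe change; n = 2 at 10 mg/kg.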

Renin [2] = target: T2, Renin (Homo sapiens, UniProt P00797); assay: Inhibition of human recombinant renin using Arg-Glu(EDANS)-Ile-His-Pro-Phe-His-Leu-Val-Ile-His-Thr-Lys (DABCYL)-Arg as substrate incubated for 10 mins prior to substrate addition measured after 90 mins by fluorescence assay
T2 sequence (P00797 whole entry): T1 sequence (whole entry) with A68T, L214I, A235S
Procedure, shortened: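 Trypsin-activated recombinant human renin in 50 mM Tris-HCl pH 7.9, 100 mM NaCl, preincubated with compound 10 min at room temperature; FRET substrate Arg-Glu(EDANS)…Lys(DABCYL)-Arg added, 90 min at 37 °C.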

Renin [3] = target: T3, Renin (Macaca fascicularis, UniProt Q6DLS0); assay: Inhibition of renin in cynomolgus monkey plasma after 1 hr by RIA
T3 sequence (Q6DLS0 whole entry): T1 sequence (whole entry)
Procedure, shortened: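 Pooled mixed-gender EDTA cynomolgus monkey plasma with pH adjusting solution and Inhibitor A, compound in 1% DMSO final, incubated 1 h at 37 °C. Angiotensin I by competitive RIA; uninhibited and 4 °C controls define % inhibition; IC50 from four-parameter fit; ratio is compound IC50 over aliskiren IC50 in same plasma batch; ≥2 replicates.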

SMILES	Ratio IC50 [1]	Activity (Rattus norvegicus)	IC50 (Renin [2]) [nM]	IC50 (Renin [3]) [nM]
CC(C)[C@H](C[C@H](O)[C@@H](N)CN1CC(=O)N(c2ccccc2Cl)CC1(C)C)C(=O)NCC(C)(C)C(N)=O.O=C(O)/C=C/C(=O)O	1.2	Non-toxic	–	–
CC[C@H](C[C@H](O)[C@@H](N)CN1CC(=O)N(c2ccccc2Cl)CC1(C)C)C(=O)NCC(C)(C)C.O=C(O)/C=C/C(=O)O	0.3	Toxic	0.8	2.3
CC(C)[C@H](C[C@H](O)[C@@H](N)CN1CC(=O)N(c2ccccc2Cl)CC1(C)C)C(=O)Nc1ncc(F)cc1F.O=C(O)/C=C/C(=O)O	0.7	Toxic	1.7	3.3
CC[C@H](C[C@H](O)[C@@H](N)CN1CC(=O)N(c2ccccc2Cl)CC1(C)C)C(=O)Nc1ccc(F)cc1.O=C(O)/C=C/C(=O)O	0.9	Toxic	1.6	3.4
C[C@H](C[C@H](O)[C@@H](N)CN1CC(=O)N(c2ccccc2Cl)CC1(C)C)C(=O)NCC(C)(C)C	0.5	–	1	2.1
CC(C)CNC(=O)C(C)(C)C[C@H](O)[C@@H](N)CN1CC(=O)N(c2cc(F)ccc2Cl)CC1(C)C.O=C(O)/C=C/C(=O)O	132	Toxic	97	738
CC(C)[C@H](C[C@H](O)[C@@H](N)CN1CC(=O)N(c2ccccc2Cl)CC1(C)C)C(=O)Nc1ccc(F)cc1.O=C(O)/C=C/C(=O)O	1.2	Toxic	1.4	7.2
CC[C@H](C[C@H](O)[C@@H](N)CN1CC(=O)N(c2ccccc2Cl)CC1(C)C)C(=O)NCC(CC)(CC)CO.O=C(O)/C=C/C(=O)O	0.8	Toxic	1	3
Cc1ccc(F)cc1N1CC(C)(C)N(C[C@H](N)[C@@H](O)C[C@H](C(=O)Nc2cccnc2)C(C)C)CC1=O.O=C(O)/C=C/C(=O)O	3.3	Toxic	2.4	33
CC(C)[C@H](C[C@H](O)[C@@H](N)CN1CC(=O)N(c2ccccc2Cl)CC1(C)C)C(=O)NC1CCOCC1.O=C(O)/C=C/C(=O)O	1.4	Toxic	2	9.8
Cc1cccc(NC(=O)[C@@H](C[C@H](O)[C@@H](N)CN2CC(=O)N(c3ccccc3Cl)CC2(C)C)C(C)C)n1.O=C(O)/C=C/C(=O)O	7.3	Toxic	5.6	47
Cc1ccc(F)cc1N1CC(C)(C)N(C[C@H](N)[C@@H](O)C[C@H](C(=O)NCC(C)(C)C(=O)O)C(C)C)CC1=O	16	–	16	39
C[C@H](C[C@H](O)[C@@H](N)CN1CC(=O)N(c2ccccc2Cl)CC1(C)C)C(=O)N[C@H]1C2CC3CC1C[C@](O)(C3)C2.O=C(O)/C=C/C(=O)O	1.6	Non-toxic	1.1	7.3
CC(C)[C@H](C[C@H](O)[C@@H](N)CN1CC(=O)N(c2ccccc2Cl)CC1(C)C)C(=O)Nc1ccc(F)cc1F.O=C(O)/C=C/C(=O)O	3	Toxic	2	14
CC(C)[C@H](C[C@H](O)[C@@H](N)CN1CC(=O)N(c2ccccc2Cl)CC1(C)C)C(=O)NC12CC3CC(CC(O)(C3)C1)C2.O=C(O)/C=C/C(=O)O	0.7	Toxic	2	6.5
CC(C)[C@H](C[C@H](O)[C@@H](N)CN1CC(=O)N(c2ccccc2Cl)CC1(C)C)C(=O)Nc1cccnc1	1.9	–	2.1	19
CC(C)[C@H](C[C@H](O)[C@@H](N)CN1CC(=O)N(c2ccccc2Cl)CC1(C)C)C(=O)NCC(C)(C)O.O=C(O)/C=C/C(=O)O	1.9	Non-toxic	2.4	15

SMILES	Ratio IC50 [1]	Activity (Rattus norvegicus)	IC50 (Renin [2]) [nM]	IC50 (Renin [3]) [nM]
CC(C)NC(=O)[C@@H](C[C@H](O)[C@@H](N)CN1CC(=O)N(c2ccccc2Cl)CC1(C)C)C(C)C.O=C(O)/C=C/C(=O)O	2.7	Toxic	2.9	33
Cc1ccc(F)cc1N1CC(C)(C)N(C[C@H](N)[C@@H](O)C[C@H](C(=O)N[C@H]2C3CC4CC2C[C@](O)(C4)C3)C(C)C)CC1=O.O=C(O)/C=C/C(=O)O	0.9	Non-toxic	1.7	10
CC[C@H](C[C@H](O)[C@@H](N)CN1CC(=O)N(c2ccccc2Cl)CC1(C)C)C(=O)Nc1ccc(F)cn1.O=C(O)/C=C/C(=O)O	0.6	Toxic	1	2.1
CC(C)[C@H](C[C@H](O)[C@@H](N)CN1CC(=O)N(c2ccccc2Cl)CC1(C)C)C(=O)Nc1ccccc1.O=C(O)/C=C/C(=O)O	1.3	Toxic	1.4	9.2
CC[C@H](C[C@H](O)[C@@H](N)CN1CC(=O)N(c2ccccc2Cl)CC1(C)C)C(=O)Nc1ccc(C)cc1.O=C(O)/C=C/C(=O)O	4.5	Toxic	3.2	28
CC(C)[C@H](C[C@H](O)[C@@H](N)CN1CC(=O)N(c2ccccc2Cl)CC1(C)C)C(=O)Nc1ccccn1.O=C(O)/C=C/C(=O)O	0.7	Toxic	1.8	3.4
COC(=O)C(C)(C)CNC(=O)[C@@H](C[C@H](O)[C@@H](N)CN1CC(=O)N(c2ccccc2Cl)CC1(C)C)C(C)C.O=C(O)/C=C/C(=O)O	1.6	Toxic	1.8	23
CC(C)[C@H](C[C@H](O)[C@@H](N)CN1CC(=O)N(c2ccccc2Cl)CC1(C)C)C(=O)NCC(C)(C)CO.O=C(O)/C=C/C(=O)O	0.8	Toxic	1.7	9.6
CC[C@H](C[C@H](O)[C@@H](N)CN1CC(=O)N(c2ccccc2Cl)CC1(C)C)C(=O)Nc1ncccc1C.O=C(O)/C=C/C(=O)O	2.9	Toxic	3.8	15
CCCCNC(=O)[C@@H](C[C@H](O)[C@@H](N)CN1CC(=O)N(c2ccccc2Cl)CC1(C)C)C(C)C.O=C(O)/C=C/C(=O)O	0.8	Toxic	–	–
CC(C)CNC(=O)[C@@H](C[C@H](O)[C@@H](N)CN1CC(=O)N(c2ccccc2Cl)CC1(C)C)C(C)C.O=C(O)/C=C/C(=O)O	0.7	Toxic	1.4	4
CC[C@H](C[C@H](O)[C@@H](N)CN1CC(=O)N(c2ccccc2Cl)CC1(C)C)C(=O)NCC1(CO)CCCC1.O=C(O)/C=C/C(=O)O	0.7	Toxic	1.1	3
CC[C@H](C[C@H](O)[C@@H](N)CN1CC(=O)N(c2ccccc2Cl)CC1(C)C)C(=O)Nc1ccc(OC)cc1.O=C(O)/C=C/C(=O)O	2.1	Toxic	1.4	11
CC[C@H](C[C@H](O)[C@@H](N)CN1CC(=O)N(c2ccccc2Cl)CC1(C)C)C(=O)N[C@H]1C2CC3CC1C[C@@](O)(C3)C2.O=C(O)/C=C/C(=O)O	0.7	Toxic	1.1	1.8
CC[C@H](C[C@H](O)[C@@H](N)CN1CC(=O)N(c2ccccc2Cl)CC1(C)C)C(=O)Nc1cc(OC)ccn1	13	–	6.7	33
CC[C@H](C[C@H](O)[C@@H](N)CN1CC(=O)N(c2ccccc2Cl)CC1(C)C)C(=O)NCC1(CO)CCCCC1.O=C(O)/C=C/C(=O)O	0.6	Toxic	1.1	3.4
CCCCNC(=O)[C@@H](C[C@H](O)[C@@H](N)CN1CC(=O)N(c2cc(F)ccc2Cl)CC1(C)C)C(C)C	1.2	–	–	–
